Screens as filed in PubChem.
This is a sample that favours compounds with a hit; in the whole collection about 2.8% have one here.
NPY Y1 blocker = NPY-Y1 receptor antagonists, primary screen, cell-based. Neuropeptide Y receptor type 1 (Homo sapiens), P25929. actives 1% (n = 200,000). HEK293-CNG Y1 cells, membrane potential fluorescence; NPY at EC95, then isoproterenol. inhibition, % at 3.6 µM;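 active = inhibition above the campaign mean inhibition of all tested compounds plus 3 SD, cut at about 20% in these data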;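 also: 0% = DMSO wells given NPY plus isoproterenol and 100% = isoproterenol alone without NPY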
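Material: HEK293 cells with Y1 receptor plus CNG channel; times: compound incubation 1 h at room temperature, readout 45 min post-stimulation; signal: fluorescence, membrane potential probe; read-out basis: fluorescence ratio normalized to % inhibition between controls; benchmarks: full-block control isoproterenol-only wells, zero-block control NPY plus isoproterenol wells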
EP2 modulator = EP2 receptor modulators, cAMP readout, primary screen, cell-based, HTRF cAMP, PGE2 stimulation; EP2-expressing cells, cAMP HTRF FRET, PGE2 co-stimulation; induction, % at 25 µM; actives 0.83% (n = 260,000); AID 940, 2007;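 active = compounds whose cAMP rise, as percent of the full-agonist control response, exceeds 60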;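 also: rat C6 glioma line stably carrying human EP2 under a CMV promoter; the protocol text gives 20 µM as final concentration; 100% = response of wells given 1 µM PGE2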
PGE2 EP2 inh = human EP2 receptor antagonists, primary screen, TR-FRET cAMP, C6 glioma cells; C6 glioma cells expressing human EP2; cells stimulated with saturating PGE2; AID 1422, 2008; actives 0.52% (n = 260,000); Prostaglandin E2 receptor EP2 subtype (Homo sapiens), P43116; inhibition, % at 25 µM;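 active = percent inhibition above 40 after rounding to a whole number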;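 also: rat C6 glioma host cells with rolipram phosphodiesterase inhibitor present; the protocol text gives 20 µM as final concentration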
NPY-Y2 PAM-ag = NPY-Y2 potentiators or agonists, primary screen, cell-based | activation, % at 3.6 µM | cells expressing NPY-Y2, potentiator/agonist read-out | Neuropeptide Y receptor type 2 (Homo sapiens), P49146 | actives 0.45% (n = 220,000); in the data active = activation above about 27%;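 also: cells stimulated with NPY near EC25 plus isoproterenol at EC100; 0% = vehicle plus submaximal agonist and 100% = vehicle plus saturating agonist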
Target sequence (P49146 whole entry, looked up): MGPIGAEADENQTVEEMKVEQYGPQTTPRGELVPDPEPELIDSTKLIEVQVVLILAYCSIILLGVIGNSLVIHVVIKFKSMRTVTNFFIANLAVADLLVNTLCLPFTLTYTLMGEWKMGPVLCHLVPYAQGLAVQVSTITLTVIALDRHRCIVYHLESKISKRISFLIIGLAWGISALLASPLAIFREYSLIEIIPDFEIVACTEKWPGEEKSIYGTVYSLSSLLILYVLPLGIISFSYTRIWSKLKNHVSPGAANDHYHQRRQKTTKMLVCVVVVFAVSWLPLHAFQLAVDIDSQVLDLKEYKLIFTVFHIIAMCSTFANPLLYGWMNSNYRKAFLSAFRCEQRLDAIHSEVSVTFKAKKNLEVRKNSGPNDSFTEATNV
NPY Y2 blocker = NPY-Y2 receptor antagonists, primary screen, cell-based | inhibition, % at 2.7 µM | AID 793, 2007 | actives 0.99% (n = 140,000) | Neuropeptide Y receptor type 2 (Homo sapiens), P49146 | NPY-Y2 expressing cells, antagonist mode; in the data active = inhibition above about 17%;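 also: 0% = vehicle with agonist challenge and 100% = reference antagonist with challenge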
NPY1 pot ag = NPY-Y1 receptor potentiators or agonists, primary screen, cell-based. Neuropeptide Y receptor type 1 (Homo sapiens), P25929. NPY-Y1 expressing cells, potentiator/agonist activation. activation, % at 3.6 µM. actives 0.37% (n = 220,000); in the data active = activation above about 33%, passing the limit was not always enough;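 also: cells stimulated with NPY at EC10 then isoproterenol at EC100; 0% = low agonist plus stimulus and 100% = saturating agonist plus stimulus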
Numbers without * were called inactive; x = no result given; ! = a repeat was not active.

SMILES	NPY Y1 blocker	EP2 modulator	PGE2 EP2 inh	NPY-Y2 PAM-ag	NPY Y2 blocker	NPY1 pot ag
CC(O)CN(Cc1ccc2c(c1)OCO2)Cc1cncc2c(Cl)[nH]nc12 (centres undefined)	x	-27	7	x	x	x
O=C(Nc1ccc(N2CCN(C(=O)c3ccccc3)CC2)cc1)c1ccc([N+](=O)[O-])o1	-1	-48	49*	-4	x	10
Cc1nc2sc3c(c2c2nnc(SCC(=O)NCc4ccc5c(c4)OCO5)n12)CCC(C)C3 (centres undefined)	x	32	10	x	x	x
CNc1oc(-c2ccccc2Cl)nc1P(=O)(c1ccccc1)c1ccccc1	4	39	7	7	2	5
CCC(=O)N1c2ccc(-c3csc(NC(=O)c4ccccc4Cl)n3)cc2CC1C (centres undefined)	x	27	94*	x	x	x
CC1(C)CCC2=C(O1)c1ccccc1C(=O)C2=O	x	-31	41*	x	x	x
C=CCc1cccc2cc(C(=O)Nc3ccccc3C(=O)O)c(=O)oc12	-3	20	6	45*	x	28
CCOC(=O)c1c(NC(C)=O)sc2c1CC(C)CC2 (centres undefined)	x	80*	8	x	x	x
N#CC(c1ccccc1)c1ccc(C(=O)c2ccc(F)cc2)cc1 (centres undefined)	8	62*	-1	-6	9	-51
Cc1nn(-c2ccccc2)c(Cl)c1C1N2CCCN1CC2 (centres undefined)	x	7	5	x	x	x
O=C(CSc1nnc(-c2cccnc2)n1Cc1ccco1)Nc1nc(-c2ccc(F)cc2)cs1	-3	12	8	-7	2	11
CCOc1ccc(S(=O)(=O)Nc2nc3ccccc3nc2-n2ccc(=NC(=O)c3cccs3)cc2)cc1	-6	0	45*	11	0	8
Cc1cc(-c2cc(N)c(=O)n(CC(=O)Nc3ccc4c(c3)OCCO4)n2)c(C)o1	x	-99	7	x	x	x
COc1ccc2[nH]cc(C(=O)CNc3nc(C)cs3)c2c1	-18	-25	9	39*	-10	48*
CCc1nc(-c2cc3cc(C)ccc3[nH]c2=O)no1	x	-22	11	x	x	x
Cc1ccc2nc(NC(=O)c3cc4ccccc4oc3=O)sc2c1	x	-19	6	x	x	x
COc1ccc2[nH]c(C(=O)O)c(NS(=O)(=O)c3ccc(Cl)s3)c2c1	3	20	1	9	1	1
O=C(CN1CCCC1)Nc1ccccc1Sc1ccccc1	0	61*	9	-9	x	-4
O=C(O)c1ccc(NC(=S)NC(=O)c2cccc(COc3ccccc3)c2)cc1	3	58	10	0	x	-15
Cc1cccc(N(CC(=O)Nc2ccccc2-c2ccccc2)S(=O)(=O)c2ccccc2)c1C	11	64*	2	-7	0	-17
N#CC(C#N)=c1ccc2c(c1)N1C3=C(CCCC3)CC3CCCCC31N=2 (centres undefined)	-5	39	12	-6	-2	15
COc1ccc(N2CCN(/C(=N\S(=O)(=O)c3ccccc3)Nc3nc(C)cc(C)n3)CC2)cc1	3	25	10	-15	3	-20
CC(C)C(c1nnnn1C1CCCC1)N(Cc1ccc(Cl)cc1)CC1CCCO1 (centres undefined)	x	7	8	x	x	x
CC(/C=N/NC(=O)Cn1nnc(N)n1)=C\c1ccc(C(C)C)cc1	x	89*	2	-34	x	-6
C[C@H](CCC(=O)O)[C@H]1CC[C@@]2(C)[C@@H]3C(=O)C[C@H]4C(C)(C)[C@@H](O)CC[C@]4(C)[C@H]3C(=O)C[C@]12C	x	31	46*	x	x	x
SMILES	NPY Y1 blocker	EP2 modulator	PGE2 EP2 inh	NPY-Y2 PAM-ag	NPY Y2 blocker	NPY1 pot ag
Cc1cccnc1Nc1nc(-c2cc3ccccc3oc2=O)cs1	x	21	11	x	x	x
C[C@H](NC(=O)c1nc[nH]c1C(=O)NCCCCCNC(=O)OC(C)(C)C)C(=O)OCc1ccccc1	4	-32	8	-1	x	-11
CC(C)c1cccc(O)c(=O)c1	-5	28	19	-6	x	-6
CC(=O)O/N=C1\C(=O)N(Cc2ccc(C)cc2)c2ccccc21	1	63*	2	-9	x	7
O=C(CSc1nnc(Cc2cccs2)n1Cc1ccco1)Nc1ccc(Cl)cc1Cl	31*	36	3	-6	23*	-20
CCN(Cc1ccco1)C(=O)Cn1nc(C)n2c(cc3sccc32)c1=O	x	-41	x	x	x	x
O=C(Nc1ccccc1)C1CC2CCCC(C1)C2=O (centres undefined)	5	-61	4	13	-1	5
Cn1c2c(c(=O)n(C)c1=O)CN(CCCN1CCOCC1)CN2	2	-4	6	7	2	-6
Cc1cc2c3c(c1)C(C)(c1ccccc1)CC(C)(C)N3C(=O)C21C(C#N)=C(N)OC2=C1C(=O)CC(C)(C)C2 (centres undefined)	-6	17	7	-6	-2	15
CCC(C)(C)NC(=O)C(c1cccn1C)N(Cc1ccc(OC)cc1)C(=O)Cn1nnc2ccccc21 (centres undefined)	52*	39	14	-81	53*	-159
O=C(Nc1ccc(I)cc1)C1CC(=O)N(c2ccc(Cl)cc2)C1 (centres undefined)	x	-2	9	x	x	x
COc1ccc(-c2cc3nccc(C4CCN(C(=O)OC(C)(C)C)CC4)n3n2)cc1OC	x	80*	x	x	x	x
O=C(CSc1nc2ccccc2c(=O)n1Cc1ccco1)NCc1ccco1	7	21	3	6	7	4
Cc1ccc(C2=NOC(=O)/C2=C\C=C\c2ccccc2)cc1	4	-38	98*	-10	x	-5
COc1ccc(Nc2cnn(-c3nc4ccccc4s3)c(=O)c2Cl)cc1	-1	-76	61*	-2	1	-5
O=C(O)c1cc(NC(=O)c2ccc(Cl)c([N+](=O)[O-])c2)cc(C(=O)O)c1	-7	18	3	2	x	13
CC(=O)NCCNc1nc2c(C)cc(C)cc2cc1C#N	x	-29	7	x	x	x
Cc1ccnc(SCC(=O)Nc2ccccc2F)n1	x	-18	14	x	x	x
CCc1nc(NCC2CCCO2)c(C#N)c2c1COC(C)(C)C2 (centres undefined)	5	11	9	-3	2	-33
CC1CCN(c2nc(-c3ccccc3O)nc3ccccc23)CC1	-1	31	10	9	0	-6
COc1ccc(Cl)cc1NC(=O)Cn1cnc2sc3c(c2c1=O)CCCC3	x	-26	9	x	x	x
Clc1ccc(/C=C/c2nc(Cl)c(-c3ccc(Cl)cc3)c(Cl)n2)cc1	x	18	43*!	-3	x	3
Cn1c(=S)n(/N=C/c2ccc3c(c2)OCO3)c2ccccc21	9	64*	7	-3	10	8
